Laboratory results taken from ChEMBL document CHEMBL3526143, “Pulmonary metabolism of resveratrol: in vitro and in vivo evidence” (Drug Metab Dispos, 2013).

Legend:
[1] = Plasma protein binding in mouse at 20 uM by equilibrium dialysis method; assay type: ADME, cell-free; details: read-out: PPB (converted)
Procedure, shortened: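 Equilibrium dialysis uses 5K MWCO membranes on a rotator at 37°C under 10% CO2. Thawed mouse plasma is adjusted to pH 7.4, and each analyte is tested at 20 µM; n = 3.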

[2] = Partial substrate inhibition in mouse lung S9 fractions treated with trans-resveratrol preincubated for 3 mins followed by PAPS addition measured after 60 mins by Eadie-Hofstee plot analysis; assay type: ADME
Procedure, shortened: (§1)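 Sulfation uses pooled lung S9 (mouse 1 mg/ml, human 0.5 mg/ml final) with substrate at 0.01 µM–5 mM in 2% HP-β-CD, 5 mM MgCl2 and 10 mM potassium phosphate pH 6.5 at 37°C. After 3 min preincubation, 1 mM PAPS is added for 60 min, and the reaction is stopped with ascorbic acid and cold methanol. Triplicates are run, with a control lacking PAPS. Kinetics are fitted by nonlinear regression (partial substrate inhibition) after Eadie-Hofstee inspection.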

[3] = Partial substrate inhibition in human lung S9 fractions treated with trans-resveratrol preincubated for 3 mins followed by PAPS addition measured after 60 mins by Eadie-Hofstee plot analysis; assay type: ADME; procedure, shortened: as §1
[4] = Partial substrate inhibition in mouse lung S9 fractions treated with trans-resveratrol preincubated for 3 mins followed by UDPGA addition measured after 60 mins by Eadie-Hofstee plot analysis; assay type: ADME
Procedure, shortened: (§2)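 Pooled mouse lung S9 (0.5 mg/ml final) is incubated with substrate at 0.01 µM–5 mM in 2% final HP-β-CD, alamethicin 10 µg/ml, 5 mM MgCl2 and Tris-HCl 100 mM pH 7.4 at 37°C. The reaction is started with 5 mM UDPGA and stopped at 60 min with ascorbic acid and cold methanol. Triplicates are run, with a control lacking UDPGA. Data are screened on Eadie-Hofstee plots and fitted by nonlinear regression to a partial substrate inhibition model.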

[5] = Drug level in human lung microsomes treated with trans-resveratrol at 0.5 mM measured at 60 mins; assay type: ADME; details: 1 h, 500 µM
Procedure, shortened: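 Pooled human lung microsomes at 0.1, 0.5 and 2.5 mg/ml final, with 0.5 mM substrate in 2% final HP-β-CD, are incubated with UDPGA cofactor for 60 min. Glucuronide is quantified by LC-MS/MS, with an LOQ of 10 ng/ml.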

[6] = Volume of distribution at steady state in C57BL/6 mouse at 15 mg/kg, iv; assay type: ADME, organism-based; design: dose 15 mg/kg, route intravenous; details: in vivo, read-out: Vdss
Procedure, shortened: (§3)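 Male C57BL/6 mice, 20–25 g, given a single IV dose of 15 mg/kg in 20% HP-β-CD in saline. Blood (20 µl) is drawn serially through a carotid artery cannula at 2.5–600 min, and plasma is assayed by LC-MS/MS. Noncompartmental analysis gives AUC by the linear trapezoidal rule, CL = dose/AUC0-inf, Vss = CL × MRT0-inf and t1/2 = 0.693/λ; n = 5.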

[7] = Clearance in C57BL/6 mouse at 15 mg/kg, iv; assay type: ADME, organism-based; design: dose 15 mg/kg, route intravenous; details: in vivo; procedure, shortened: as §3
[8] = Drug metabolism in human lung S9 fractions assessed as trans-resveratrol-3-sulfate formation preincubated for 3 mins followed by PAPS addition measured after 60 mins by Eadie-Hofstee plot analysis; assay type: ADME, tissue-based; details: s9, 1 h; procedure, shortened: as §1
[9] = Drug metabolism in mouse lung S9 fractions assessed as trans-resveratrol-3-O-glucuronide formation preincubated for 3 mins followed by UDPGA addition measured after 60 mins by Eadie-Hofstee plot analysis; assay type: ADME, tissue-based; details: s9, 1 h; procedure, shortened: as §2
[10] = Terminal half life in C57BL/6 mouse at 15 mg/kg, iv; assay type: ADME, organism-based; design: dose 15 mg/kg, route intravenous; details: in vivo, read-out: beta t1/2; procedure, shortened: as §3
[11] = Bioavailability in C57BL/6 mouse at 15 mg/kg, iv; assay type: ADME, organism-based; details: in vivo
[12] = AUC (0 to infinity) in C57BL/6 mouse at 15 mg/kg, iv; assay type: ADME, organism-based; design: time infinity, dose 15 mg/kg, route intravenous; details: plasma; procedure, shortened: as §3
[13] = Drug metabolism in mouse lung S9 fractions assessed as trans-resveratrol-3-sulfate formation preincubated for 3 mins followed by PAPS addition measured after 60 mins by Eadie-Hofstee plot analysis; assay type: ADME, tissue-based; details: s9, 1 h; procedure, shortened: as §1

Row | fraction unbound at 20 µM [1] | Ki [2] | Ki [3] | Ki [4] | Drug metabolism [5] | Vd [6] | clearance [7] | Km [8] | Vmax [8] | Km [9] | Vmax [9] | half-life [10] | bioavailability [11] | AUC(0-inf) [12] | Km [13] | Vmax [13] | SMILES
1 | 0.128 | 2.02 mM | 23.2 mM | – | – | – | – | – | – | – | – | – | – | – | – | – | O=S(=O)(O)Oc1cc(O)cc(/C=C/c2ccc(O)cc2)c1
2 | 0.333 | – | – | 6.63 mM | < 10 ng/mL | – | – | – | – | – | – | – | – | – | – | – | O=C(O)[C@H]1O[C@@H](Oc2cc(O)cc(/C=C/c3ccc(O)cc3)c2)[C@H](O)[C@@H](O)[C@@H]1O
3 | 0.0805 | – | – | – | – | 34.9 L/kg | 280 mL/min/kg | 4.45 µM | 16.15 pmol/min/mg | 7.34 µM | 324.4 pmol/min/mg | 1.69 h | 49.9% | 4.92 µM·h | 2.69 µM | 7.05 pmol/min/mg | Oc1ccc(/C=C/c2cc(O)cc(O)c2)cc1 [RESVERATROL]
